Where a SMILES comes first, the peptide text is derived from it. [ ]: non-standard residue; d: D form. Dha = C=C(N)C(=O)O
Assays:
[1] = molecular target: Delta-type opioid receptor (Mus musculus) (UniProt P32300); test: Agonist activity at delta opioid receptor in mouse vas deference assessed as inhibition of electrically-stimulated contraction at 1 uM; assay type: functional
[2] = molecular target: Mu-type opioid receptor (Rattus norvegicus, UniProt P33535); test: Displacement of [3H]DAMGO from mu opioid receptor in rat brain membrane by liquid scintillation counting; assay type: cell membranes
[3] = molecular target: Delta-type opioid receptor (Rattus norvegicus, UniProt P33533); test: Displacement of [3H][…] from delta opioid receptor in rat brain membrane by liquid scintillation counting; assay type: cell membranes
[4] = organism: Rattus norvegicus; test: Selectivity ratio of Ki for delta opioid receptor in rat brain membrane to Ki for mu opioid receptor in rat brain membrane; assay type: cell membranes
[5] = molecular target: Delta-type opioid receptor (Mus musculus, UniProt P32300); test: Agonist activity at delta opioid receptor in mouse vas deference assessed as inhibition of electrically-stimulated contraction; assay type: functional
How it was run: (§1)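 Isolated-tissue bioassay of inhibition of electrically evoked contraction (MVD for δ, GPI/LMMP for μ). IC50 is the mean of at least four experiments. IC50, relative potency and standard errors were obtained by fitting the data to the Hill equation by computerized non-linear least squares.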

[6] = molecular target: Mu-type opioid receptor (Cavia porcellus, UniProt P97266); test: Agonist activity at mu opioid receptor in guinea pig ileum assessed as inhibition of electrically-stimulated contraction; assay type: functional, tissue-based; how it was run: as §1
Sequence of Mu-type opioid receptor (Cavia porcellus, UniProt P97266) (P97266 whole entry): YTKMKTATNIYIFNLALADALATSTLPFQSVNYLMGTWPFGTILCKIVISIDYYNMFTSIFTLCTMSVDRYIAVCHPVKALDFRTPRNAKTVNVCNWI

Sequence of Mu-type opioid receptor (Rattus norvegicus, UniProt P33535) (P33535 whole entry): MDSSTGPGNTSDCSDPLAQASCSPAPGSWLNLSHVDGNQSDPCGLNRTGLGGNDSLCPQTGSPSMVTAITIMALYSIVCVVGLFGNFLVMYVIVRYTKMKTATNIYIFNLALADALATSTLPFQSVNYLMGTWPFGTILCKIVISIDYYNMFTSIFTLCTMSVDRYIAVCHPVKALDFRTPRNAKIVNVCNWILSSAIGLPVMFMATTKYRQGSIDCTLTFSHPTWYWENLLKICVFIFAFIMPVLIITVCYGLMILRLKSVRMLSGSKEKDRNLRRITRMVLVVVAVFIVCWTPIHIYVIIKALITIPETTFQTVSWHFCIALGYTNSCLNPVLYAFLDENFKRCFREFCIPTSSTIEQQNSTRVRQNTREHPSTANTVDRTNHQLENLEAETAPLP
Sequence of Delta-type opioid receptor (Rattus norvegicus, UniProt P33533) (P33533 whole entry): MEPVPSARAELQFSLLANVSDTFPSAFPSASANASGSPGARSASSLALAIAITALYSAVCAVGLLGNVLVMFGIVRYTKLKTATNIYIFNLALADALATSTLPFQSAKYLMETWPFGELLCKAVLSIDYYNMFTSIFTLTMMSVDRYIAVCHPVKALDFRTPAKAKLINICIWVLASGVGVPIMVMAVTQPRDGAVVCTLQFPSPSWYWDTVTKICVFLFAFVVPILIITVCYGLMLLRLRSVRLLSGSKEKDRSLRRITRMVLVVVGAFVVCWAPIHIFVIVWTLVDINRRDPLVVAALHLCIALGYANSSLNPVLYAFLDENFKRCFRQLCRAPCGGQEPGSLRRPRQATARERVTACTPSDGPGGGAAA
Sequence of Delta-type opioid receptor (Mus musculus) (P32300 whole entry): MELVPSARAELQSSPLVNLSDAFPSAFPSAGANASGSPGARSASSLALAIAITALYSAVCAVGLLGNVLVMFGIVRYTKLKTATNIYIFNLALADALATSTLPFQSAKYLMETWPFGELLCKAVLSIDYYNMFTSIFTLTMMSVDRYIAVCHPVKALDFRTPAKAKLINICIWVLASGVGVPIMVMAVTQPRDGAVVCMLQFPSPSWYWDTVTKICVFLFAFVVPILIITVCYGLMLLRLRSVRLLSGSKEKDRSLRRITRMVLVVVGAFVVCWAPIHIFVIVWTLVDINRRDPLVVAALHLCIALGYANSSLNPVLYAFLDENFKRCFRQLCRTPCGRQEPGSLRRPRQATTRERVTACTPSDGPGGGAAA
Sequence of Delta-type opioid receptor (Mus musculus, UniProt P32300) (P32300 whole entry): as above

| Compound | inhibition [1] | Ki [2] | Ki [3] | Ratio Ki [4] | IC50 [5] | IC50 [6] |
| --- | --- | --- | --- | --- | --- | --- |
| NC(=O)[C@H](Cc1ccccc1)NC(=O)[C@H](Cc1ccccc1)NC(=O)C1CN(C(=O)[C@@H](N)Cc2ccc(O)cc2)C1 | 13% | 210 nM | 6900 nM | 32 |  |  |
| NC(=O)[C@H](Cc1ccccc1)NC(=O)[C@H](Cc1ccccc1)NC(=O)[C@@H]1C=CCN1C(=O)[C@@H](N)Cc1ccc(O)cc1 |  | 6.5 nM |  |  | 70000 nM | 14000 nM |
| NC(=O)[C@H](Cc1ccccc1)NC(=O)[C@H](Cc1ccccc1)NC(=O)[C@@H]1CCN1C(=O)[C@@H](N)Cc1ccc(O)cc1 |  | 5.6 nM | 5100 nM | 920 |  |  |
| NC(=O)[C@H](Cc1ccccc1)NC(=O)[C@H](Cc1c[nH]c2ccccc12)NC(=O)C1CN(C(=O)[C@@H](N)Cc2ccc(O)cc2)C1 |  | 34 nM | 40 nM | 1.2 |  |  |
| NC(=O)[C@H](Cc1ccccc1)NC(=O)[C@H](Cc1c[nH]c2ccccc12)NC(=O)[C@@H]1CCN1C(=O)[C@@H](N)Cc1ccc(O)cc1 |  | 2.3 nM | 3500 nM | 1500 |  |  |
| C=C(NC(=O)[C@@H](N)Cc1ccc(O)cc1)C(=O)N[C@@H](Cc1ccccc1)C(=O)N[C@@H](Cc1ccccc1)C(N)=O (H-Y[Dha]FF-NH2) |  | 34 nM | 710 nM | 21 |  |  |

From ChEMBL document CHEMBL1152403, “Synthesis and evaluation of new endomorphin analogues modified at the Pro(2) residue” (Bioorg Med Chem Lett, 2009)
